From PubChem BioAssay
MrgX1 PAM: human MrgX1 positive allosteric modulation, primary screen | Q96LB2 | B-score at 10 µM | 310,000 compounds, 0.63% hits | AID 588675 | MrgX1-HEK293, Fluo-4 calcium flux, FDSS; stronger effect = higher value;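 active = plate-corrected calcium response at least 3 library SD above typical, normal starting fluorescence, not activating the receptor alone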;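 note: compound read alongside a low EC10 to EC30 dose of BAM8-22 agonist; peak minus trough fluorescence over baseline measured at the second addition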
MrgX1 ag: agonists of human MrgX1 receptor; Q96LB2; MrgX1-HEK293 cells, Fluo-4 calcium fluorescence, agonist mode; stronger effect = higher value; 310,000 compounds, 0.44% hits; AID 588627; B-score at 10 µM;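 active = calcium response B-score plate-corrected fluorescence ratio at least 3 library SD, with starting fluorescence B-score inside 5 SD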
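System – MrgX1-expressing HEK293 cells · Incubation – cells plated overnight, dye loaded 0.5 h 37 °C, 0.5 h room temperature · Technique – kinetic Fluo-4 NW fluorescence of intracellular calcium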
RGS4 inh: human RGS4 inhibition; HEK293 M3R/RGS4 inducible, Fluo-4 calcium flux; stronger effect = higher value; triggered by carbachol at its EC20; AID 463165; 310,000 compounds, 0.45% hits; B-score at 10 µM; P49798;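 active = B-score, a plate-corrected calcium signal, over three deviations above library mean, with baseline fluorescence within five deviations of library mean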;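 note: RGS4 expression induced by doxycycline in cells with stable M3 receptor; B-score is computed from the integrated fluorescence ratio over baseline after carbachol; higher B-score means a larger calcium signal and so more RGS4 inhibition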
Target sequence (P49798 whole entry, looked up): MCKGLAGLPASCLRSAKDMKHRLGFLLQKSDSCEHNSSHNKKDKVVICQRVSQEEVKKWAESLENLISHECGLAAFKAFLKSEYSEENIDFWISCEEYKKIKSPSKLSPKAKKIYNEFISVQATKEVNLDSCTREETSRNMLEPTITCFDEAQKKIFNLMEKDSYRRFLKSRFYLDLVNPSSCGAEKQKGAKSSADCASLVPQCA
MrgX1 antagonist: blocks BAM8-22 activation of human MrgX1 receptor; Q96LB2; MRGX1-HEK293 calcium flux, Fluo-4, BAM8-22 antagonism; stronger effect = lower value; B-score at 10 µM; 310,000 compounds, 1.3% hits; AID 588676;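 active = calcium-response B-score plate-corrected more than 3 library SD below zero, starting fluorescence within 5 deviations, no agonist response on first addition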;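 note: peak minus trough fluorescence over baseline after final BAM8-22 challenge near maximal dose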
RGS4 act: potentiators or activators of RGS4. 310,000 compounds, 0.92% hits. HEK293 M3R/inducible RGS4, carbachol calcium flux Fluo4; stronger effect = lower value. B-score at 10 µM;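 active = B-score of the integrated calcium signal more than 4 SD below the library mean, with starting fluorescence not abnormally high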;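 note: negative B-score means reduced calcium response which marks RGS4 activation or potentiation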
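test system = HEK293 cells with stable M3R and inducible RGS4 | schedule = recording 10 s baseline at 1 Hz, 100 s post-agonist | technique = Fluo4-AM (2 µM) calcium-flux fluorescence, kinetic read | measure = Agonist-evoked peak-minus-minimum fluorescence over baseline, integrated ratio, B score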
RGS4 block valid: validation of RGS4 inhibitors; shares compounds with RGS4 inh; calcium response, % at 10 µM; 1,700 compounds, 65% hits; HEK293 M3R/RGS4, carbachol calcium Fluo-4 fluorescence; carbachol added at its EC20; 0 = buffer wells, 100 = carbachol control;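 active = duplicate-averaged calcium response above the buffer-only control mean plus 5 SD of those controls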;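 note: integrated fluorescence ratio F max minus min over baseline F0; higher response in RGS4-induced cells means RGS4 inhibition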
M3R Ca ctr: non-induced cell nonspecific activity of RGS4 inhibitors; shares compounds with RGS4 inh; 1,900 compounds, 20% hits; activity (percent), % at 10 µM; AID 493000; HEK293 M3R non-induced, carbachol calcium Fluo-4; submaximal (EC20) carbachol stimulus; buffer wells 0%, carbachol control wells 100%; call rule not given here;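 note: RGS4 induction absent so cells express M3R without RGS4; higher means more calcium signal and flags a non-specific hit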
RGS4 inh ctr2: second counter-screen for RGS4 inhibitors: non-induced cells without carbachol | shares compounds with RGS4 inh | HEK293 M3R/RGS4 non-induced, Fluo-4 calcium, no carbachol; normalised: buffer wells 0%, carbachol wells 100% | calcium response (agonist-mode artifact), % at 10 µM | 1,900 compounds, 22% hits;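 active = duplicate-averaged calcium rise in uninduced cells above buffer wells' mean plus 5 SD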
Active calls of the source: *; i = inactive; · = no result given. Only some compounds are listed: those with a hit (about 3.5% of all), similar ones and a draw of the others.

SMILES	MrgX1 PAM	MrgX1 ag	RGS4 inh	MrgX1 antagonist	RGS4 act	RGS4 block valid	M3R Ca ctr	RGS4 inh ctr2
O=C(O)c1cc2c(N3CCC(Cc4ccccc4)CC3)ncnc2s1	i	i	17*	i	i	58%*	50%*	i
CC(=O)N1N=C(c2c(-c3ccccc3)c3cc(C)ccc3[nH]c2=O)CC1c1ccco1 (stereo not drawn)	i	i	i	i	i	·	i	i
CN(Cc1nc(-c2ccc3c(c2)OCO3)no1)CC1(N2CCOCC2)CCCCC1	i	i	i	i	i	·	·	·
Cc1csc(NC(=O)COCC(=O)O)c1-c1nc2ccccc2s1	i	i	6.8*	i	i	22%*	i	i
COc1ccc(C2C3=C(CCCC3=O)NC3=C2C(=O)c2ccccc23)cc1 (stereo not drawn)	i	i	11*	i	i	i	i	i
O=[N+]([O-])/C=C/c1cn(Cc2ccccc2)c2ccccc12	i	i	16*	i	i	35%*	i	88%*
CCC(Sc1nc2ncccc2[nH]1)C(=O)NC1CCC(C)CC1 (stereo not drawn)	i	i	i	i	i	·	·	·
N#Cc1cccc(C(=O)OCC(=O)NCc2ccco2)c1	i	i	i	i	i	·	·	·
CC(Nc1nc(-c2ccc(Cl)cc2)cs1)c1nc2cc(Cl)c(N3CCCCC3)cc2n1CCOCCO (stereo not drawn)	i	i	i	i	i	·	i	i
Cc1cc(=O)oc2c3c(cc(OCC(=O)N[C@@H](C)C(=O)O)c12)OC(C)(C)CC3	i	i	i	i	i	·	i	i
N#Cc1c(-c2ccccc2Cl)noc1/C=C/Nc1ccc(C(=O)O)cc1	i	i	i	i	i	·	i	i
Cc1cccc2c1NC(=O)C2(c1ccc(O)cc1)c1ccc(O)cc1	i	i	8.6*	i	i	10%*	i	i
CCOc1ccc(NC(=O)CN(C)C(=O)c2ccc(N3CCCCC3)c([N+](=O)[O-])c2)cc1OCC	i	i	i	i	i	·	·	·
COc1cc2cc(/C=C/C(=O)c3ccco3)c(Cl)nc2cc1OC	i	i	8.1*	i	i	16%*	i	20%*
O=S(=O)(Nc1cccc2ccccc12)c1cccs1	i	i	i	i	i	·	·	·
CCOc1cc(/C=N/NC(=O)c2cc3c(ccc4ccccc43)o2)ccc1O	i	i	i	i	i	·	·	·
COc1ccc(NC(=O)CSc2nnc(CNc3ccc(C)cc3)n2C)cc1	i	i	i	i	i	·	·	·
COc1ccccc1/C=C/C=N/NC(=O)CN1CCN(S(=O)(=O)c2ccc(C)cc2)CC1	i	i	i	i	i	·	·	·
CC1CN(c2cc(-c3ccccc3)c3ccccc3n2)CC(C)O1 (stereo not drawn)	i	i	i	i	i	·	·	·
CCOC(=O)c1ccc(CNC(=O)Cn2nnc(-c3ccccc3F)n2)o1	i	i	i	i	i	·	·	·
O=C(CN1C(=O)S/C(=C\C=C\c2ccccc2)C1=O)N1CCOCC1	i	i	8.5*	i	i	9.5%*	i	i
CCOC(=O)[C@@H]1[C@H]2COc3ccccc3[C@@H]2N2C(=O)N(c3ccc(C(F)(F)F)cc3)C(=O)[C@]12C	i	i	i	i	i	i	i	i
